# Reference: publication PMC5644278 (Alzheimer's & Dementia : Translational Research & Clinical …, 2016)
# What was measured:
# [1] = system: healthy male subjects; test: Visual verbal learning test; assay type: in vivo, human
# [2] = system: healthy male subjects; test: Face encoding and recognition task, single dose; assay type: in vivo, human
# Procedure, shortened: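 Single intranasal dose in a double-dummy design (11 mg young males; 22 or 33 mg elderly males; 6 per dose) or nasal placebo. The face encoding and recognition task was done before dosing and 1 h 45 min after the nasal dose, in a quiet room, one subject per session. Each active group was compared with age-matched placebo by mixed-model ANOVA.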
# [3] = system: healthy male subjects; test: Adaptive tracking; assay type: in vivo, human
# Procedure, shortened: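 Healthy males got one intranasal spray dose in a double-dummy design with oral capsules: 11 mg for young subjects, 22 or 33 mg for elderly subjects, 6 per dose, with age-matched nasal placebo. NeuroCart tests were run twice before dosing, then at 1, 2, 3, 4, 5, 6, 8 and 10 h after, in a quiet room, one subject per session. Analysis was mixed-model ANOVA: treatment, time and treatment×time fixed, subject random, baseline as covariate.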
# [4] = system: healthy male subjects; test: VAS nausea, single dose; assay type: in vivo, human; details: healthy elderly males
# [5] = system: healthy male subjects; test: Eye movements; assay type: in vivo, human
# [6] = system: healthy male subjects; test: Nasal examination; assay type: in vivo, human; details: Gln-1062 44-mg group
# Procedure, shortened: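 Nasal examination at screening, during the study period after one intranasal dose (44 mg; healthy elderly males, 6 active per cohort, double-dummy with oral capsules), and at follow-up about 1 week after dosing.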
# [7] = system: healthy male subjects; test: Pharmaco-electroencephalography, single dose; assay type: in vivo, human
# [8] = system: Wistar rats; test: 28-day intranasal toxicity study; assay type: in vivo
# [9] = Pharmacokinetics of Gln-1062 in female Wistar rats; assay type: in vivo
# [10] = system: healthy male subjects; test: Treatment emergent adverse events, single dose study; assay type: in vivo, human; details: for Any event (treatment emerging adverse events) / Headache / Nasal discomfort / Rhinorrhea / Sneezing / Cold sweat or hyperhidrosis / Nausea / Vomiting / Diarrhea: number of subjects, percentage in parentheses
# [11] = Plasma pharmacokinetics after single intranasal dose of Gln-1062; assay type: in vivo, human; details: over the Gln-1062 intranasal dose levels
# [12] = Gln-1062 5.5 mg vs Placebo, healthy young males
# [13] = Gln-1062 11 mg vs Placebo, healthy young males
# [14] = Gln-1062 22 mg vs Placebo, healthy elderly males
# [15] = Gln-1062 33 mg vs Placebo, healthy elderly males
# [16] = Gln-1062 44 mg vs Placebo, healthy elderly males
# [17] = Gln-1062 5.5 mg, healthy young males
# [18] = Gln-1062 5.5 mg, healthy young subjects
# [19] = Gln-1062 11 mg, healthy young males
# [20] = Gln-1062 11 mg, healthy young subjects
# [21] = Gln-1062 22 mg, healthy elderly males
# [22] = Gln-1062 22 mg, healthy elderly subjects
# [23] = Gln-1062 33 mg, healthy elderly males
# [24] = Gln-1062 33 mg, healthy elderly subjects
# [25] = Gln-1062 44 mg, healthy elderly males
# [26] = Gln-1062 44 mg, healthy elderly subjects
structure (smiles),measurement,setting,value
COc1ccc2c3c1O[C@H]1C[C@@H](OC(=O)c4ccccc4)C=C[C@@]31CCN(C)C2 [Gln-1062],VVLT: delayed word recall (correct),[1]; [12],3.42 (−2.62 to 9.45) P = .2431
same,VVLT: immediate word recall trial 1 (Word recall correct 1),[1]; [12],3.42 (−0.73 to 7.56) P = .0984
same,VVLT: immediate word recall trial 2 (Word recall correct 2),[1]; [12],3.17 (−1.93 to 8.26) P = .2025
same,VVLT: immediate word recall trial 3 (Word recall correct 3),[1]; [12],5.00 (−0.58 to 10.58) P = .0749
same,VVLT: word recognition (Delayed word recognition correct),[1]; [12],−0.15 (−8.05 to 7.75) P = .9674
same,VVLT: delayed word recall (correct),[1]; [13],3.25 (−2.79 to 9.29) P = .2657
same,VVLT: immediate word recall trial 1 (Word recall correct 1),[1]; [13],3.92 (−0.23 to 8.06) P = .0621
same,VVLT: immediate word recall trial 2 (Word recall correct 2),[1]; [13],1.83 (−3.26 to 6.93) P = .4510
same,VVLT: immediate word recall trial 3 (Word recall correct 3),[1]; [13],3.00 (−2.58 to 8.58) P = .2662
same,VVLT: word recognition (Delayed word recognition correct),[1]; [13],1.45 (−6.45 to 9.35) P = .6939
same,VVLT: delayed word recall (correct),[1]; [14],−0.33 (−3.58 to 2.91) P = .8354
same,VVLT: immediate word recall trial 1 (Word recall correct 1),[1]; [14],2.67 (0.17 to 5.16) P = .0367
same,VVLT: immediate word recall trial 2 (Word recall correct 2),[1]; [14],3.50 (0.33 to 6.67) P = .0315
same,VVLT: immediate word recall trial 3 (Word recall correct 3),[1]; [14],0.67 (−3.23 to 4.56) P = .7302
same,VVLT: word recognition (Delayed word recognition correct),[1]; [14],0.87 (−4.09 to 5.82) P = .7231
same,VVLT: delayed word recall (correct),[1]; [15],−0.00 (−3.63 to 3.63) P = 1.0000
same,VVLT: immediate word recall trial 1 (Word recall correct 1),[1]; [15],1.97 (−0.65 to 4.58) P = .1355
same,VVLT: immediate word recall trial 2 (Word recall correct 2),[1]; [15],1.77 (−1.56 to 5.09) P = .2880
same,VVLT: immediate word recall trial 3 (Word recall correct 3),[1]; [15],0.60 (−3.49 to 4.69) P = .7672
same,VVLT: word recognition (Delayed word recognition correct),[1]; [15],−0.67 (−6.45 to 5.12) P = .8153
same,VVLT: delayed word recall (correct),[1]; [16],−1.00 (−4.63 to 2.63) P = .5780
same,VVLT: immediate word recall trial 1 (Word recall correct 1),[1]; [16],2.57 (−0.05 to 5.18) P = .0541
same,VVLT: immediate word recall trial 2 (Word recall correct 2),[1]; [16],1.77 (−1.56 to 5.09) P = .2880
same,VVLT: immediate word recall trial 3 (Word recall correct 3),[1]; [16],1.00 (−3.09 to 5.09) P = .6222
same,VVLT: word recognition (Delayed word recognition correct),[1]; [16],2.17 (−3.11 to 7.45) P = .4083
same,Face: number correct,[2]; [12],−0.77 (−4.17 to 2.64) P = .6332
same,Face: number correct,[2]; [13],4.54 (1.22 to 7.87) P = .0116
same,Face: number correct,[2]; [14],−2.58 (−7.22 to 2.06) P = .2642
same,Face: number correct,[2]; [15],−0.54 (.5.15 to 4.08) P = .8135
same,Face: number correct,[2]; [16],−1.63 (−6.30 to 3.05) P = .4822
same,Adaptive tracking,[3]; [12],1.96 (−0.88 to 4.80) P = .1581%
same,Adaptive tracking,[3]; [13],3.47 (0.52 to 6.42) P = .0247%
same,Adaptive tracking,[3]; [14],0.64 (−1.06 to 2.35) P = .4474%
same,Adaptive tracking,[3]; [15],1.79 (0.07 to 3.52) P = .0424%
same,Adaptive tracking,[3]; [16],0.74 (−0.99 to 2.48) P = .3887%
same,"peak of nausea (VAS nausea), time after administration",[4],4 h
same,Saccadic Inaccuracy,[5]; [12],−1.56 (−2.77 to −0.35) P = .0157%
same,Saccadic Peak Velocity,[5]; [12],9.90 (−17.50 to 37.30) P = .4465 deg/sec
same,Saccadic Inaccuracy,[5]; [13],−1.78 (−3.03 to −0.54) P = .0088%
same,Saccadic Peak Velocity,[5]; [13],8.32 (−18.32 to 34.95) P = .5097 deg/sec
same,Saccadic Inaccuracy,[5]; [14],0.24 (−1.01 to 1.48) P = .7005%
same,Saccadic Peak Velocity,[5]; [14],26.92 (4.11 to 49.73) P = .0223 deg/sec
same,Saccadic Inaccuracy,[5]; [15],0.08 (−1.14 to 1.30) P = .8970%
same,Saccadic Peak Velocity,[5]; [15],0.92 (−21.84 to 23.68) P = .9349 deg/sec
same,Saccadic Inaccuracy,[5]; [16],−0.22 (−1.57 to 1.12) P = .7363%
same,Saccadic Peak Velocity,[5]; [16],19.19 (−5.54 to 43.92) P = .1242 deg/sec
same,subjects with dry white plaques in the nostrils,[6],three
same,EEG Alpha Fz-Cz (uV),[7]; [12],−13.2% (−30.5% to 8.5%) P = .1914
same,EEG Alpha Pz-Oz (uV),[7]; [12],−8.9% (−23.8% to 8.9%) P = .2782
same,EEG Alpha Fz-Cz (uV),[7]; [13],−0.8% (−19.5% to 22.1%) P = .9310
same,EEG Alpha Pz-Oz (uV),[7]; [13],−13.1% (−27.2% to 3.7%) P = .1086
same,EEG Alpha Fz-Cz (uV),[7]; [14],7.8% (−7.0% to 25.1%) P = .3088
same,EEG Alpha Pz-Oz (uV),[7]; [14],13.8% (−5.4% to 36.9%) P = .1633
same,EEG Alpha Fz-Cz (uV),[7]; [15],21.5% (4.8% to 40.8%) P = .0116
same,EEG Alpha Pz-Oz (uV),[7]; [15],19.7% (−0.2% to 43.6%) P = .0530
same,EEG Alpha Fz-Cz (uV),[7]; [16],−10.1% (−24.2% to 6.6%) P = .2121
same,EEG Alpha Pz-Oz (uV),[7]; [16],2.1% (−16.3% to 24.5%) P = .8306
same,human equivalent dose,[8]; estimated from the rat NOAEL,48 mg
same,NOAEL,"[8]; intranasal, 28-day, Wistar rats",5 mg/kg
same,Brain-to-blood ratio (AUClast brain / AUClast blood),[9]; 5.0 mg/kg Gln-1062 IN,8.1
same,Brain-to-blood ratio (AUClast brain / AUClast blood),[9]; 5.0 mg/kg Gln-1062 IV,18.40
same,Brain-to-blood ratio (AUClast brain / AUClast blood),[9]; 20.0 mg/kg Gln-1062 IN,10.2
same,AUClast,"[9]; blood, 5.0 mg/kg Gln-1062 IV",528 ng·h/mL
same,Cmax,"[9]; blood, 5.0 mg/kg Gln-1062 IV",650 ng/mL
same,AUClast,"[9]; brain, 5.0 mg/kg Gln-1062 IV",9717 ng·h/g
same,Any event (treatment emerging adverse events),[10]; [17],6 (100)
same,Headache,[10]; [17],2 (33.3)
same,Nasal discomfort,[10]; [17],6 (100)
same,Rhinorrhea,[10]; [17],2 (33.3)
same,Sneezing,[10]; [17],1 (16.7)
same,"Diarrhea, incidence",[10]; [18],did not occur
same,"Vomiting, incidence",[10]; [18],did not occur
same,"Cold sweat or hyperhidrosis, incidence",[10]; Gln-1062 11 mg,16.7%
same,"Nausea, incidence",[10]; [19],16.7%
same,Any event (treatment emerging adverse events),[10]; [19],6 (100)
same,Cold sweat or hyperhidrosis,[10]; [19],1 (16.7)
same,Headache,[10]; [19],2 (33.3)
same,Nasal discomfort,[10]; [19],6 (100)
same,Nausea,[10]; [19],1 (16.7)
same,Rhinorrhea,[10]; [19],4 (66.7)
same,Sneezing,[10]; [19],1 (16.7)
same,Vomiting,[10]; [19],1 (16.7)
same,"Diarrhea, incidence",[10]; [20],did not occur
same,"Vomiting, incidence",[10]; [20],16.7%
same,"Nausea, incidence",[10]; [21],16.7%
same,Any event (treatment emerging adverse events),[10]; [21],5 (83.3)
same,Diarrhea,[10]; [21],1 (16.7)
same,Headache,[10]; [21],3 (50)
same,Nasal discomfort,[10]; [21],4 (66.7)
same,Nausea,[10]; [21],1 (16.7)
same,Rhinorrhea,[10]; [21],2 (33.3)
same,Sneezing,[10]; [21],1 (16.7)
same,"Diarrhea, incidence",[10]; [22],16.7%
same,"Vomiting, incidence",[10]; [22],did not occur at all
same,Any event (treatment emerging adverse events),[10]; [23],5 (83.3)
same,Diarrhea,[10]; [23],1 (16.7)
same,Headache,[10]; [23],2 (33.3)
same,Nasal discomfort,[10]; [23],4 (66.7)
same,Nausea,[10]; [23],3 (50)
same,Rhinorrhea,[10]; [23],1 (16.7)
same,Sneezing,[10]; [23],1 (16.7)
same,Vomiting,[10]; [23],2 (33.3)
same,"Diarrhea, incidence",[10]; [24],16.7%
same,"Vomiting, incidence",[10]; [24],33.3%
same,"Cold sweat or hyperhidrosis, incidence",[10]; Gln-1062 44 mg,50%
same,Any event (treatment emerging adverse events),[10]; [25],5 (83.3)
same,Cold sweat or hyperhidrosis,[10]; [25],3 (50)
same,Diarrhea,[10]; [25],1 (16.7)
same,Nasal discomfort,[10]; [25],3 (50)
same,Nausea,[10]; [25],3 (50)
same,Rhinorrhea,[10]; [25],3 (50)
same,Sneezing,[10]; [25],3 (50)
same,Vomiting,[10]; [25],2 (33.3)
same,"Diarrhea, incidence",[10]; [26],16.7%
same,"Vomiting, incidence",[10]; [26],33.3%
same,"Nausea, incidence",[10]; Gln-1062 at the highest dose levels (n = 3),50%
same,single dose levels safe and well tolerated,[10]; intranasal single dose,up to 33 mg
same,Tmax,[11],15 to 45 min
same,half-life,[11],66 to 168 min
